# Source: PubChem
# beta cell repl = inducers of MIN6 beta-cell proliferation, primary screen, ATP luminescence, uHTS; 330,000 compounds, 0.29% hits; MIN6 cells proliferation, ATPlite luminescence, 48 h; cells starved in 0.2% serum; 100% = growth in 10% serum; proliferation, % at 10 µM;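 active means compounds whose signal lies at least 3.5 SD above the mean of all wells on their plate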
# UCH37 inh = inhibitors of human UCH37 deubiquitinase, primary screen, biochemical, Ub-AMC cleavage, fluorescence | Ubiquitin carboxyl-terminal hydrolase isozyme L5 (Homo sapiens), Q9Y5K5 | purified proteasome/UCH37 | inhibition, % (test concentration not listed) | 330,000 compounds, 0.33% hits;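 active means mean inhibition over replicate wells above about 20%, limit read from the data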
# Target sequence (Q9Y5K5 whole entry, looked up): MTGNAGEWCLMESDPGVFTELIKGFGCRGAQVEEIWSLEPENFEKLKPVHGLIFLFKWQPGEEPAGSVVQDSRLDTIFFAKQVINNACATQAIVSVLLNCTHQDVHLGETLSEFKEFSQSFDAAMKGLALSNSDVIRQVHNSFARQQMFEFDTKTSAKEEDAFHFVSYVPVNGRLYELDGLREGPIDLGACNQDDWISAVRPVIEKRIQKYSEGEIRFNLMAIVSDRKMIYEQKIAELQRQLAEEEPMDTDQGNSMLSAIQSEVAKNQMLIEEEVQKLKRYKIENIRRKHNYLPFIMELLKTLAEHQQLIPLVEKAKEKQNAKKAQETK
#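 Material: human UCH37 enzyme supplied as purified proteasome complex. Measure: % inhibition of Ub-AMC cleavage fluorescence. Medium: pH 7.4 Tris-HCl (50 mM) with ovalbumin, ATP-MgCl2, DTT. Times: 30 min preincubation with enzyme, 25 min cleavage at room temperature. Detection: AMC fluorescence intensity at 355/460 nm.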
# CRFBP-R2 agonist = agonists of CRF-BP/CRF-R2 complex, primary screen, cell-based, HEK293, calcium dye fluorescence, uHTS | CRF-binding protein / CRF receptor 2 complex (human) | calcium dye fluorescence (FLIPR); percent of saturating CRF peptide response | activation, % at 13.2 µM | 350,000 compounds, 0.46% hits | AID 588473, 2011;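 active means activation of at least 50%, plus an integration ratio under a set limit after plate pattern correction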
# hiPSC survival = enhancers of single-cell hiPSC survival, primary screen, ATPlite luminescence. 100% = ROCK inhibitor wells, 0% = DMSO. AID 602274, 2012. survival enhancement, % at 20 µM. 360,000 compounds, 0.044% hits; in the data active means survival enhancement above about 18%;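 further: cells exposed to compounds for 16 hours before the ATP read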
# CRFBP-R2 block = antagonists of CRF-BP/CRF-R2 complex, primary screen, cell-based, HEK293, calcium dye fluorescence, uHTS. CRF-induced calcium fluorescence. inhibition, % at 11.8 µM. 350,000 compounds, 0.59% hits. AID 588475, 2011;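 active means inhibition of the ligand-induced calcium signal above about 50% at the single tested concentration, limit read from the data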
# H9c2 protect = cardioprotection against H2O2-induced cell death, primary screen, uHTS, H9c2 cells, ATPLite luminescence. H9c2 cardiomyocytes, H2O2 injury protection, 2 h. protection from H2O2 cell death, % at 20 µM. 360,000 compounds, 0.63% hits;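 active means compounds giving at least 50% protection of heart cells from peroxide-induced death in the single-dose screen, raw or plate-pattern-corrected value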
# Numbers stand for hits; . = inactive; / = not tested or not shown. Sampled rows, rich in hits. Any-hit rate of the full collection: about 2.1%.
SMILES,beta cell repl,UCH37 inh,CRFBP-R2 agonist,hiPSC survival,CRFBP-R2 block,H9c2 protect
CC(=NNC(=O)c1ccc(N2CCCC2=O)cc1)c1ccncc1,/,.,/,/,/,/
O=S(=O)(Nc1ccc(O)c2ncccc12)c1ccccc1F,/,/,/,.,/,60
COc1ccc(/C=C2\CCC(C3CCCC3)C2=O)c(OC)c1 (stereo unspecified),.,.,.,.,.,.
O=C(O)c1cccc(Nc2nc3ccccc3nc2NS(=O)(=O)c2ccc(F)cc2)c1,.,.,.,.,.,.
CCOC(=O)Cc1cc(=O)[nH]c(N=C(N)Nc2ccc(C)cc2C)n1,/,.,/,/,/,/
CC(=NNC(=O)c1nc2ccccn2c1C)c1ccco1,/,.,/,/,/,/
CC[n+]1ccccc1/C=C1\Sc2ccc(C)cc2N1C,.,.,.,.,.,.
Cc1ncc(CO)c(C=NNC(=O)c2cccc(S(=O)(=O)N3CCCC3)c2)c1O,/,.,/,/,/,/
CC(C)CNc1nc(N)c([N+](=O)[O-])c(NCC2CCCO2)n1 (stereo unspecified),.,.,.,.,.,.
Cc1ccc2nsnc2c1S(=O)(=O)N(Cc1cc2cccc(C)c2[nH]c1=O)CC1CCCO1 (stereo unspecified),.,.,.,.,.,80
CC(C)(O)C(=O)N=Nc1c(O)[nH]c2ccccc12,.,.,.,.,.,.
COc1ccc(NC(=O)N2CCN(c3nc4ccccc4n3C(C)C)CC2)cc1,.,.,.,.,.,.
COc1cc(C(=O)Nc2ccc3nc(N4CCOCC4)sc3c2)cc(OC)c1OC,.,.,.,.,.,.
Cc1ccccc1C(=O)Nc1ccc2c(C#N)c3nc4ccccc4nc3n2c1,.,.,84,.,.,65
Cc1cn2c(N)c(/C=C3\C=Nc4ccccc43)c(=O)nc2s1,.,.,.,.,.,.
C(=Nn1cnnc1)c1cccc2ccccc12,/,.,/,/,/,/
COc1cc(OC)c(-c2c3cc(O)c(=O)cc-3oc3cc(O)c(O)cc23)cc1OC,.,.,171,.,.,.
O=C(NCC1CC1)c1ccc(-c2cn[nH]c2)c2ccoc12,/,/,/,43,/,.
CC1CCN(C(=O)C2CCN(S(=O)(=O)c3cccs3)CC2)CC1,.,.,.,.,106,.
CCOc1ccc(C=NNC(=O)c2cc(-c3ccco3)nc3ccccc23)cc1,/,.,/,/,/,/
O=C(CSc1nc2ccccc2c(=O)[nH]1)c1ccc(O)cc1O,/,.,.,.,.,67
C=CCn1c(SCc2nc3c(c(=O)[nH]c(=O)n3CCCC)n2CCC)nnc1-c1ccccc1,.,29.4,.,.,.,.
COC(=O)C1=NN(c2ccccc2)C2(S1)SC(C(C)=O)=C(C)N2c1ccccc1 (stereo unspecified),.,.,.,.,65,.
CN(C)c1ccc(/C=C(\C#N)C(=O)Nc2nc3c(s2)CCN(Cc2ccccc2)C3)cc1,.,.,345,.,.,.
COC1=CC(=Cc2c(N)n3nc(CC(=O)N4CCCCC4)sc3nc2=O)C=C(OC)C1=O,.,/,173,.,.,.
SMILES,beta cell repl,UCH37 inh,CRFBP-R2 agonist,hiPSC survival,CRFBP-R2 block,H9c2 protect
O=C(NN=Cc1cccnc1)c1ccc(NC(=O)c2cccc(Cl)c2)cc1,/,.,/,/,/,/
O=C(O)CN1C(=O)/C(=C\c2cc(Br)ccc2OCc2ccc(Cl)cc2)SC1=S,/,23,.,.,.,.
COc1ccc(CNS(=O)(=O)NCc2ccccc2)cc1OC,.,.,274,.,.,.
Cn1c(=O)c2[nH]c(-c3ccccc3)c(O)c2n(C)c1=O,.,.,70,.,.,.
CCC(=O)NC(=S)Nc1ccccc1OC,.,.,.,.,.,.
O=C(NCCCN1CCOCC1)C(=O)NN=Cc1cccc2ccccc12,/,.,/,/,/,/
Cc1ccc(C(=O)c2c(C)oc3c2C(=O)C(=O)c2ccccc2-3)cc1,.,42,.,.,.,.
COc1cccc2cc(C(=O)Nc3ccccc3C)c(=NO)oc12,/,.,/,/,/,/
COc1ccccc1-c1nnc(Nc2nc3c(OC)cccc3s2)o1,.,.,.,.,53,.
COc1ccccc1-[n+]1c(C)cc(/C=C2\Sc3ccccc3N2C)cc1C,.,20,175,.,.,.
O=C1N/C(=C/c2ccc(N3CCCC3)cc2)C(=O)N1c1ccccc1,.,.,.,.,.,.
Cc1nn(-c2ccccc2)c(N2CCCC2)c1/C=N/Nc1ccc(S(N)(=O)=O)cc1[N+](=O)[O-],.,/,.,.,60,.
O=c1cc(-c2ccccc2)[nH]n1-c1ccc([N+](=O)[O-])cc1,.,.,.,.,51,.
Cc1cc(=O)[nH]c(SCC(=O)c2ccc(O)c(O)c2)n1,.,/,.,.,.,.
NC(=S)NN=Cc1ccccc1OC(=O)c1cc2ccccc2oc1=O,/,.,/,/,/,/
COc1ccc(-c2noc(C(=O)NCc3ccc(F)cc3)n2)cc1OC,.,.,.,.,59.9,.
COCc1c(C(=O)NN=C(C)c2cccs2)nnn1-c1nonc1N,/,.,/,/,/,/
C/C(N)=C(/C#N)C(=O)CSc1nnc(Nc2ccccc2)s1,.,.,.,.,.,57
C=CCNC(=S)NNC(=O)c1cccn(Cc2ccc(Cl)cc2Cl)c1=O,.,.,.,.,.,.
Cc1nn(-c2ccccc2)c(Cl)c1C=NNc1ccc(S(=O)(=O)Nc2ccccc2C(=O)O)cc1[N+](=O)[O-],/,23,/,/,/,/
COc1cccc2sc(Nc3nnc(-c4ccccc4Cl)o3)nc12,.,.,77,.,.,.
COc1ccc2nc3ccccc3nc2c1NC(=O)c1ccc(Cl)cc1Cl,.,.,178,.,.,.
N#Cc1c(N)n(Cc2ccccc2)c(=O)c2cc([N+](=O)[O-])ccc12,.,.,.,.,.,.
COc1cc(C=C2C(=O)c3ccccc3C2=O)ccc1O,.,.,.,.,.,.
COc1ccc(OC)c(C=C2CCc3ccccc3C2=O)c1,/,/,/,.,/,.
SMILES,beta cell repl,UCH37 inh,CRFBP-R2 agonist,hiPSC survival,CRFBP-R2 block,H9c2 protect
CC1=C(C(=O)NCc2ccccn2)C2(CCC(C)CC2)OC1=O (stereo unspecified),.,.,.,.,66,.
CCOC(=O)NN=Cc1c(F)c(F)c(F)c(F)c1F,/,.,/,/,/,/
CC(C)(C)c1nnc(NN=Cc2ccccc2)n(N)c1=O,/,.,/,/,/,/
COc1cc(C(=O)NCCCc2ccccc2)cc(OC)c1OC,.,.,.,.,.,.
CC(C)NC(=O)Nc1cccc2c1O[C@H](CN(C)C(=O)NC1CCCCC1)[C@@H](C)CN([C@H](C)CO)C2=O,.,.,.,.,.,.
CCOc1ccccc1C=Nn1c(C2CCCCC2)n[nH]c1=S,/,.,/,/,/,/
